Key:
[1] = folding enthalpy; higher = less favourable; fluorescence melt of hairpins on a sequencing array, two-state fit; conditions: sodium 0.088 M
Procedure, shortened: (§1)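 Melting temperature and folding enthalpy were derived from bootstrapped two-state fits. The fitted temperatures were raised by 9.35 °C to agree with UV melts, and four replicates were combined by inverse variance. The underlying data were Cy3 fluorescence images of library hairpins, with annealed Cy3 and quencher oligos, on a sequenced MiSeq flow cell in 50 mM Na-HEPES pH 8.0, 25 mM NaCl, taken in 2.5 °C steps up to 60 °C, normalised to pre-quench Cy3 and to control constructs.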

[2] = melting temperature; fluorescence melt of hairpins on a sequencing array, two-state fit, raised by 9.35 °C to match UV melts; conditions: sodium 0.088 M
Procedure, shortened: as §1

Row | Sequence | folding enthalpy [1] | Tm [2]
1 | GATCTTCCCTAAGATC ((((((....)))))) | -130 kJ/mol | 43.3 °C
2 | GATCTTCGCGAAGATC ((((((....)))))) | -247 kJ/mol | 55.3 °C
3 | GATCTTCGGAAAGATC ((((((....)))))) | -122 kJ/mol | 38.9 °C
4 | GATCTTCGGCAAGATC ((((((....)))))) | -118 kJ/mol | 37.8 °C
5 | GATCTTCGTAAGATC ((((((...)))))) | -129 kJ/mol | 45.2 °C
6 | GATCTTCGTCAAGATC ((((((....)))))) | -140 kJ/mol | 40.7 °C
7 | GATCTTCGTGAAGATC ((((((....)))))) | -171 kJ/mol | 53.3 °C
8 | GATCTTCTAAAGATC ((((((...)))))) | -129 kJ/mol | 42.9 °C
9 | GATCTTCTGAAGATC ((((((...)))))) | -155 kJ/mol | 43.6 °C
10 | GATCTTGAAAAGATC ((((((...)))))) | -140 kJ/mol | 54.8 °C
11 | GATCTTGAAGAAGATC ((((((....)))))) | -108 kJ/mol | 44.3 °C
12 | GATCTTGAATAAGATC ((((((....)))))) | -133 kJ/mol | 49.3 °C
13 | GATCTTGATAAGATC ((((((...)))))) | -90.3 kJ/mol | 43.6 °C
14 | GATCTTGCAAAAGATC ((((((....)))))) | -157 kJ/mol | 53.5 °C
15 | GATCTTGCAAAGATC ((((((...)))))) | -171 kJ/mol | 55 °C
16 | GATCTTGCAGAAGATC ((((((....)))))) | -146 kJ/mol | 46.8 °C
17 | GATCTTGCCCAAGATC ((((((....)))))) | -192 kJ/mol | 48.9 °C
18 | GATCTTGCGCAAGATC ((((((....)))))) | -226 kJ/mol | 55.5 °C
19 | GATCTTGGAAACAAGACC (.(((((....))))).) | -72.8 kJ/mol | 35.2 °C
20 | GATCTTGGAAACAAGGTC ((.((((....)))).)) | -142 kJ/mol | 44.2 °C
21 | GATCTTGGAAACGAGATC (((((.(....).))))) | -153 kJ/mol | 44.2 °C
22 | GATCTTGGATAAGATC ((((((....)))))) | -128 kJ/mol | 49.4 °C
23 | GATCTTGGCAAAGATC ((((((....)))))) | -163 kJ/mol | 53.2 °C
24 | GATCTTGGCAAGATC ((((((...)))))) | -193 kJ/mol | 48.2 °C

Row | Sequence | folding enthalpy [1] | Tm [2]
25 | GATCTTGTAAAAGATC ((((((....)))))) | -172 kJ/mol | 52.8 °C
26 | GATCTTGTAGAAGATC ((((((....)))))) | -115 kJ/mol | 46.4 °C
27 | GATCTTGTCAAGATC ((((((...)))))) | -143 kJ/mol | 47.4 °C
28 | GATCTTGTCCAAGATC ((((((....)))))) | -143 kJ/mol | 50.1 °C
29 | GATCTTGTGTAAGATC ((((((....)))))) | -145 kJ/mol | 43.6 °C
30 | GATCTTGTTTAAGATC ((((((....)))))) | -134 kJ/mol | 45.8 °C
31 | GATCTTTAAAAAGATC ((((((....)))))) | -145 kJ/mol | 40.5 °C
32 | GATCTTTAGAAGATC ((((((...)))))) | -104 kJ/mol | 38.7 °C
33 | GATCTTTATAAGATC ((((((...)))))) | -139 kJ/mol | 44 °C
34 | GATCTTTATCAAGATC ((((((....)))))) | -123 kJ/mol | 39.3 °C
35 | GATCTTTCAAAAGATC ((((((....)))))) | -135 kJ/mol | 42.2 °C
36 | GATCTTTCCAAGATC ((((((...)))))) | -155 kJ/mol | 47.7 °C
37 | GATCTTTCCTAAGATC ((((((....)))))) | -143 kJ/mol | 45.1 °C
38 | GATCTTTCGAAGATC ((((((...)))))) | -120 kJ/mol | 40.7 °C
39 | GATCTTTCTAAAGATC ((((((....)))))) | -158 kJ/mol | 47.3 °C
40 | GATCTTTCTGAAGATC ((((((....)))))) | -151 kJ/mol | 45.2 °C
41 | GATCTTTGCAAAGATC ((((((....)))))) | -239 kJ/mol | 50.9 °C
42 | GATCTTTGCCAAGATC ((((((....)))))) | -124 kJ/mol | 42.5 °C
43 | GATCTTTGCGAAGATC ((((((....)))))) | -191 kJ/mol | 47.6 °C
44 | GATCTTTGCTAAGATC ((((((....)))))) | -150 kJ/mol | 46 °C
45 | GATCTTTTAAAAGATC ((((((....)))))) | -164 kJ/mol | 45.9 °C
46 | GATCTTTTAAAGATC ((((((...)))))) | -129 kJ/mol | 43.8 °C
47 | GATCTTTTACAAGATC ((((((....)))))) | -133 kJ/mol | 42.8 °C
48 | GATCTTTTAGAAGATC ((((((....)))))) | -175 kJ/mol | 44.4 °C

Row | Sequence | folding enthalpy [1] | Tm [2]
49 | GATCTTTTCTAAGATC ((((((....)))))) | -154 kJ/mol | 45.2 °C
50 | GATGAACGAAAGTTAATC (((.(((....))).))) | -99.2 kJ/mol | 38.6 °C
51 | GATGAACGAAAGTTATC (((.(((....)))))) | -46.3 kJ/mol | 28.4 °C
52 | GATGAAGGAAACCTCATC (((((.(....).))))) | -103 kJ/mol | 36.1 °C
53 | GATGACGAAAGTCAATC ((((((....))).))) | -67.9 kJ/mol | 43.7 °C
54 | GATGACGGAAACATCATC (((((.(....).))))) | -131 kJ/mol | 34.8 °C
55 | GATGAGGAAACTCATC ((((((....)))))) | -146 kJ/mol | 52.8 °C
56 | GATGAGGGAAACCTCATC (((((((....))))))) | -166 kJ/mol | 58.4 °C
57 | GATGAGGGAAACCTCGTC ((.((((....)))).)) | -93.4 kJ/mol | 47.9 °C
58 | GATGATCCGAAAGGAATC (((..(((....)))))) | -59.8 kJ/mol | 34.7 °C
59 | GATGATGGAAACACCATC ((((.((....)).)))) | -87.1 kJ/mol | 38.6 °C
60 | GATGATGGAAACATCGTC ((.((((....)))).)) | -135 kJ/mol | 47.4 °C
61 | GATGCACGAAAGTGAATC (((.(((....))).))) | -97.8 kJ/mol | 50.8 °C
62 | GATGCAGGAAACTGCGTC ((.((((....)))).)) | -187 kJ/mol | 52.5 °C
63 | GATGCCGAAAGGCAGATC ((((((....)))..))) | -65.1 kJ/mol | 52.2 °C
64 | GATGCCGAAAGGCCGATC ((((((....)))..))) | -43.1 kJ/mol | 25.2 °C
65 | GATGCCGAAAGGCTGATC ((((((....)))..))) | -41.5 kJ/mol | 36.6 °C
66 | GATGCCGAAAGGCTTATC ((((((....)))..))) | -28.3 kJ/mol | 31.5 °C
67 | GATGCCGGAAACGGTGTC ((..(((....)))..)) | -102 kJ/mol | 47.8 °C
68 | GATGCGGGAAACCGCACC (.(((((....))))).) | -47.2 kJ/mol | 42.9 °C
69 | GATGCTGGAAACAGCATC (((((((....))))))) | -173 kJ/mol | 66.9 °C
70 | GATGGACGAAAGTCTATC (((.(((....))).))) | -129 kJ/mol | 52.9 °C
71 | GATGGAGAAATCCATC ((((((....)))))) | -126 kJ/mol | 51 °C

Reference: the array DNA melting data of Ke et al. (doi:10.1101/2024.01.08.574731)
